Screening results (PubChem BioAssay)
A selection: hits, their analogues and other compounds. The true share with any hit is near 4.3%.
Lipid droplet: inhibitors of hepatocyte lipid droplet formation, primary screen, imaging, high-throughput imaging, BODIPY stain; AML12 mouse hepatocytes, oleate lipid droplets; inhibition, % at 6.5 µM; hit rate 0.4% among 240,000; AID 1656, 2009;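 active means lipid droplet intensity inhibited by at least 50%, with more than 500 cells counted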
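Technique: fluorescence imaging, 20x objective, two fields per well / Assay system: AML12 hepatocytes (mouse) / Measure: % inhibition of lipid droplet signal / Doses: 6.5 µM single-point dosing / Incubation: overnight exposure / Reagent: 100 µM oleic acid challenge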
AHR act: AHR activators, primary screen, cell-based, luminescence, luciferase reporter, human; Aryl hydrocarbon receptor (Homo sapiens), P35869; AHR-responsive luciferase reporter cells; activation, % at 5 µM; hit rate 2.5% among 320,000; AID 2796, 2010; in the data active means activation above about 47%;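 further: 0% = vehicle wells and 100% = reference agonist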
SMARCA2 act: SMARCA2 (BRM) function activators, primary screen, cell-based, luminescence, high throughput | MG213 cells, MMTV-luciferase reporter, dexamethasone, overnight | hit rate 1% among 370,000 | activation, % at 9.1 µM | AID 652017, 2013; in the data active means activation above about 7.8%;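 further: 0% = vehicle wells and 100% = reference activator wells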
SR-BI uptake up: activators of SR-BI mediated DiI-HDL uptake, primary screen, ldlA[mSR-BI] CHO cells, DiI fluorescence; 3 h; 100 = double the neutral-control signal; activation, % at 12.5 µM; hit rate 0.096% among 320,000;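 active means mean replicate activation of at least 60% and every replicate at or above 60%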;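 further: 0% = median plate neutral-control signal and 100% = twice that signal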
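Material – SR-BI-overexpressing, LDLR-lacking CHO cells · Medium – BSA-supplemented, HEPES-buffered Ham's F12, pH 7.4 · Doses – single concentration · Times – compound with DiI-HDL co-incubation, 3 h at 37 °C · Measured by – bottom-read fluorescence, 550/595 nm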
SR-BI HDL uptake: inhibitors of SR-BI mediated HDL lipid uptake, primary screen, ldlA[mSR-BI] cells, fluorescence, single point; Scavenger receptor class B member 1 (Mus musculus), Q61009; AID 488896, 2010; inhibition, % at 12.5 µM; ldlA[mSR-BI] CHO cells, DiI-HDL uptake fluorescence, 3 h; hit rate 0.96% among 320,000;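 active means mean replicate inhibition of at least 70% and a set share of replicates each scoring 70 or more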;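 further: 0% = median of neutral control wells and 100% = median of positive control wells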
CR mimetic SO: reduction of superoxide in aged yeast, primary screen, HTS; superoxide response (% of plate mean), % at 10 µM; hit rate 0.18% among 330,000; S. cerevisiae aged cells, superoxide DHE fluorescence; active compounds read low;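 active means superoxide response under a set limit, about three screen SD below normal, cut at about 65% in these data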;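 further: yeast aged for seven days with compound at 30 °C before DHE staining; 100% = average MFI of all compound-treated wells on the plate with controls excluded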
SMARCA2 act conf: SMARCA2 (BRM) function activators, confirmation, cell-based, luminescence, triplicate; shares compounds with SMARCA2 act; MG213 cells, MMTV-luciferase with dexamethasone, overnight; MG213 cells expressing E1A, Rb sequestered; DMSO wells 0%, reference activator 100%; activation, % at 9.1 µM; hit rate 30% among 3,500; AID 652260, 2013;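 active means activation above its plate's cutoff, the mean activation of tested wells plus 3 SD, cut at about 7.9% in these data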
GAL4-VP16 Luc: GAL4-VP16 luciferase reporter activation, counter-screen for SMARCA2 (BRM) activator project, cell-based, pG5luc, luminescence, high throughput | activation, % at 9.1 µM | hit rate 41% among 3,500 | shares compounds with SMARCA2 act | HEK293 GAL4-VP16 pG5luc reporter; scaled: DMSO wells 0%, SAHA wells 100%;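 active means activation above the solvent-only control well mean plus 3 SD, averaged across control plates, cut at about 5.2% in these data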
Starred values were filed as active, the others as inactive; . = no result given.

SMILES	Lipid droplet	AHR act	SMARCA2 act	SR-BI uptake up	SR-BI HDL uptake	CR mimetic SO	SMARCA2 act conf	GAL4-VP16 Luc
Brc1ccccc1-n1nnc(-c2nccs2)n1	-3	36	8.3*	-4	4	.	8	16*
CCN(CC)c1ccc(/C=N/NC(=O)Nc2ccccc2)cc1	3	38	11*	-17	17	95	11*	11*
COC(=O)C[C@H]1CC[C@@H]2[C@@H](COc3ccc(NC(=O)Nc4cccc(C)c4)cc3C(=O)N2C)O1	.	.	-3	.	.	.	.	.
COc1cc(SC)ccc1C(=O)Nc1ccc(C)cc1C	1	0	8.1*	-58	58	105	13*	14*
C=CCN1C(=O)/C(=C2/Sc3ccccc3N2CC)SC1=S	2	16	-2	-27	27	95	.	.
COc1cccc(CNC(=O)[C@@H]2CCCN2C(=O)[C@@H]2CCCN2S(=O)(=O)c2ccc(OC)c(C)c2)c1	.	.	9.1*	.	.	.	1	1
O=C1Nc2ccccc2N(C(=O)c2c(F)cccc2F)C1c1nc2ccccc2[nH]1 (stereo unspecified)	.	.	10*	.	.	.	4	10*
Cc1cc(N2CCN(CC(C)(C)O)C[C@H]2C)ccc1N1CCN(CC(C)(C)O)[C@H](C)C1	.	.	-2	.	.	.	.	.
O=C(Nc1sc2c(c1C(=O)O)CCCC2)c1ccc(F)cc1	.	.	4	18	-18	123	.	.
COC(=O)/C(C#N)=C1/C=Cc2ccccc2N1	2	22	8.9*	16	-16	98	5	8.3*
O=C1C=C(Nc2ccc(Cl)cc2)CC(c2ccc(Cl)cc2)C1 (stereo unspecified)	-3	9	-2	-45	45	107	.	.
O=C(O)Cc1sc(Nc2ccc(Cl)cc2)nc1-c1cccs1	16	.	3	-5	5	.	.	.
O=S(=O)(NCC(c1ccc2c(c1)OCO2)N1CCOCC1)c1ccc(Cl)cc1 (stereo unspecified)	.	2	-1	21	-21	103	.	.
COc1ccc(OC)c(C(=O)CSc2nnc(SCc3cccc4ccccc34)s2)c1	.	.	1	.	.	.	.	.
O=c1c(-c2ccco2)nc2ccccc2n1C(c1ccccc1)c1nc2ccccc2[nH]1 (stereo unspecified)	.	.	11*	.	.	.	8.9*	5.6*
CC(=O)O[C@H]1C=C[C@@H](C#Cc2ccc(C(C)(C)C)cc2)O[C@@H]1COC(=O)Nc1ccccc1	.	.	0	.	.	.	.	.
S=C(SCc1nc(-c2ccc(Cl)cc2)no1)N1CCSCC1	.	.	-4	.	.	.	.	.
CC(=Nc1ccc(Cl)cc1N)c1c(O)cc(C)oc1=O	.	.	9.0*	.	.	.	5	15*
O=C(NCCN1CCCC1)c1ccc2c(=O)n(CCc3ccccc3)c(=O)[nH]c2c1	.	7	8.2*	-20	20	110	10*	1
CN(C)CCNc1ccc2ncn3c4ccc(O)cc4c(=O)c1c23	.	.	15*	1	-1	.	141*	2
O=C(CCCc1ccccc1)Nc1ccc2c(c1)OCCO2	12	2	9.3*	13	-13	101	5	8.8*
COc1ccc2c(c1)[nH]c1c(N3CCN(Cc4ccc5c(c4)OCO5)CC3)ncnc12	.	12	-7	-28	28	110	.	.
COc1cc(NC(=O)c2ccccc2)c(C)cc1NC(=O)CSc1nnc(-c2cnccn2)n1-c1ccc(C)cc1	.	.	-4	.	.	.	.	.
COc1ccc(-c2noc(C3CCCN(C(=O)Nc4cc(C)cc(C)c4)C3)n2)cc1 (stereo unspecified)	.	.	10*	.	.	.	1	9.7*
